# Experimental data of several laboratories.
# Target: Membrane-associated tyrosine- and threonine-specific cdc2-inhibitory kinase (PKMYT1, Homo sapiens, UniProt Q99640)
# Residues used in one study (Q99640 1-499): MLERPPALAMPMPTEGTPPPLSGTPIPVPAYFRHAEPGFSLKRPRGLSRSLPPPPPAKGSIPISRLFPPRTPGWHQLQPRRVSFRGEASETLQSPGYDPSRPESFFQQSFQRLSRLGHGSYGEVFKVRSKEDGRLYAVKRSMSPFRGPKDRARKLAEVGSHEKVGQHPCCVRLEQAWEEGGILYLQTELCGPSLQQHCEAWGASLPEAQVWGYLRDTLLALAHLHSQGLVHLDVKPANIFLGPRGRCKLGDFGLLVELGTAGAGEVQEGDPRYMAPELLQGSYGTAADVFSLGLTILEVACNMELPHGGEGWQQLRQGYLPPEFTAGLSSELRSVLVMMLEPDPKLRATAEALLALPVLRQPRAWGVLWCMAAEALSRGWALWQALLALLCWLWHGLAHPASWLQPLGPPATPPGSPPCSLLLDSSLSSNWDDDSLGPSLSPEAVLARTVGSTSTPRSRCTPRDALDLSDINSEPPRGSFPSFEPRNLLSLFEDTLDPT
test,conditions,endpoint,result,SMILES
"enzyme activity, inhibitor",5 µM,remaining activity,89.6%,O=C(Nc1cnn(-c2csc(C(=O)NC3COC3)c2)c1)Nc1c(F)cccc1Cl
"cell-free assay, competition with immobilised ligand",1 µM,remaining binding,79%,C[C@H](NC(=O)c1cnc2n1[C@](C)(Cc1ccc(C#N)cc1)C(=O)N2c1cc(Cl)c(F)c(Cl)c1)C(=O)NC1(c2ccccn2)CC1
"enzyme activity, inhibitor, radiometric",1 µM,remaining activity,84%,CC(C)(C)c1nc2c(s1)c1nc(N)ncc1c1ccc(NS(=O)(=O)c3c(F)cccc3F)c(F)c12
"thermal stability, DSF",100 µM,ΔTm,3 °C,C=CCn1c(=O)c2cnc(Nc3ccc(N4CCN(C)CC4)cc3)nc2n1-c1cccc(C(C)(C)O)n1
binding,1 µM,remaining binding,99%,C[C@@H]1CCN(c2nccc(-c3cnn4ncccc34)n2)C1
"cell-free assay, competition with immobilised ligand",1 µM,remaining binding,100%,CNCc1ccccc1-c1csc([C@H](C)Nc2nc(C)nc3cc(OC)c(OC)cc23)c1
"enzyme activity, inhibitor",23.5 nM,remaining activity,84%,Cc1ccc(C(=O)Nc2ccc(CN3CCN(C)CC3)c(C(F)(F)F)c2)cc1C#Cc1cnc2cccnn12
"cell-free assay, inhibitor",20 µM,remaining signal,75%,Nc1ncnc2occ(-c3ccc(NC(=O)Nc4cc(C(F)(F)F)ccc4F)cc3)c12
"enzyme activity, inhibitor",5 µM,remaining activity,87%,O=C(Nc1cnn(-c2csc(C(=O)NC3COC3)c2)c1)Nc1ccccc1Cl
"enzyme activity, inhibitor, radiometric",1 µM,remaining activity,88%,CC(C)(C)c1nc(-c2cccc(NS(=O)(=O)c3c(F)cccc3F)c2F)c(-c2ccnc(N)n2)s1
binding,1 µM,remaining binding,97%,c1cnn2ncc(-c3ccnc(N4CCC45COC5)n3)c2c1
